Source: article PMC3268052 (Journal of Molecular Biology, 2011)
Where two headings read alike, the source gives them in different places.

How the values were obtained:
PKR [1] = target: T1, PKR (Homo sapiens, UniProt P19525); assay: analytical ultracentrifugation; details: cited from earlier work
PKR [2] = target: T1, PKR; assay: PKR autophosphorylation activation assay; assay type: biochemical; details: 100 nM PKR, P50 buffer, 0.4 mM ATP, 20 min, 32 °C
Method in brief: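 Autophosphorylation of 100 nM PKR with heparin oligosaccharide activators over a concentration range. P50 buffer: 20 mM Hepes pH 7.5, 50 mM KCl, 5 mM MgCl2, 0.1 mM TCEP. Reactions contained 0.4 mM ATP plus 2 μCi [γ-32P]ATP and ran 20 min at 32 °C. Background autophosphorylation without activator and a 40-bp dsRNA (100 nM) served as references.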

PKR [3] = target: T1, PKR; assay type: binding
Method in brief: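 PKR was purified via heparin–Sepharose then hydroxyapatite and titrated into 15 nM BODIPY-labeled heparin oligosaccharides (dp2–dp8) in AU75 buffer, pH 7.5, 20 °C; NaCl was raised to 100 or 125 mM where noted. Excitation 488 nm and emission 515 nm, 6 nm bandwidths. Each point averages three 5-s background-corrected reads, with 5 min equilibration. Kd came from a hyperbolic fit, and fold-difference is the ratio of Kd values.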

PKR [4] = target: T1, PKR; assay: Fluorescence anisotropy competition of bdp8 with unlabeled dp8; assay type: binding; details: competition of 500 nM bdp8 + 500 nM PKR with unlabeled ligand
Method in brief: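 Unlabeled heparin oligosaccharide was titrated against 500 nM BODIPY-labeled oligosaccharide plus 500 nM PKR. Run in AU75 buffer (75 mM NaCl, 20 mM Hepes, 0.1 mM EDTA, 0.1 mM TCEP, pH 7.5) at 20 °C. Anisotropy read at excitation 488 nm and emission 515 nm, with 5 min equilibration between points. The competition curve was fitted to yield Kd, which sets the fixed β11 value.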

PKR [5] = target: T1, PKR; assay: Sedimentation velocity; assay type: binding; details: for s(P2H2) / s(PH): uncorrected
PKR [6] = target: T1, PKR; details: cited from earlier work
[7] = target: the molecule itself; assay: sedimentation velocity analytical ultracentrifugation
[8] = Model A with L22 fixed equal to L20, SV

T1 sequence (P19525 whole entry): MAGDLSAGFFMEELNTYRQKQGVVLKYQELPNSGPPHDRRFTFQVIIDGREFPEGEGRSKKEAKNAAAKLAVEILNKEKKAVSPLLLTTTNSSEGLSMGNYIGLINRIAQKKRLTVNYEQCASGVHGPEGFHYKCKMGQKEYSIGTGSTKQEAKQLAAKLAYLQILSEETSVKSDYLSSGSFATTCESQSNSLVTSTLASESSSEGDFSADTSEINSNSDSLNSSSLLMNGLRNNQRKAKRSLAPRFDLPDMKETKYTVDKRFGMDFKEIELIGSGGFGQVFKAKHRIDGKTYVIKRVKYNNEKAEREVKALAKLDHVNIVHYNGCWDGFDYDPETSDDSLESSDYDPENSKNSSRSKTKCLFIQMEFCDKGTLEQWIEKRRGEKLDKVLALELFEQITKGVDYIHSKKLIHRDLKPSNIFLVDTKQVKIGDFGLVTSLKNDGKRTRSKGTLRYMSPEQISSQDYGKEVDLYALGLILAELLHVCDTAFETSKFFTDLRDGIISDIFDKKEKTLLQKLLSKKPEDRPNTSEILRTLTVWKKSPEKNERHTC

PKR (from UniProt P19525)
Kd (PKR [1]): 500 µM

heparin octasaccharide [dp8]
Activation of PKR autophosphorylation (PKR [2]): stimulated
Kd (PKR [3]; 15 nM labeled heparin oligosaccharide, 75 mM NaCl, 20 °C, hyperbolic fit): 0.224 µM
Kd (PKR [3]; 100 mM NaCl): 2.61 ± 0.05 µM
Kd (PKR [3]; 125 mM NaCl): 19 ± 1.9 µM
Kd (PKR [4]): 0.262 ± 0.021 µM
Enhancement of PKR dimerization affinity (PKR [5]): about 4 fold
g(s*) peak maximum (PKR [5]; 60 μM dp8, 2 μM PKR): ~ 4.0 S
g(s*) peak maximum (PKR [5]; 60 μM dp8, 16 μM PKR): about 4.4 S
s(P2H2) (PKR [5]; [8]): 6.21 Svedbergs
s(PH) (PKR [5]; [8]): 4.14 Svedbergs
s(P2H2) (PKR [5]; Model A, SV): 5.98 Svedbergs
s(PH) (PKR [5]; Model A, SV): 3.98 Svedbergs
Frictional ratio f/f0 of PKR upon binding of dp8 (PKR [5]; decrease from 1.56 for free PKR monomer): 1.47

heparin hexasaccharide [dp6]
Activation of PKR autophosphorylation (PKR [2]): stimulated
Activation of PKR, relative activity in earlier studies (PKR [6]): considerably less active than dp8

heparin disaccharide [dp2]
Fold weaker binding affinity than dp8 (PKR [3]): ~150 fold
Kd (PKR [3]; BODIPY-labeled oligosaccharide, 75 mM NaCl): 32.6 ± 7.4 µM

B1: PKR (protein)
chain: AGDLSAGFFMEELNTYRQKQGVVLKYQELPNSGPPHDRRFTFQVIIDGREFPEGEGRSKKEAKNAAAKLAVEILNKEKKAVSPLLLTTTNSSEGLSMGNYIGLINRIAQKKRLTVNYEQCASGVHGPEGFHYKCKMGQKEYSIGTGSTKQEAKQLAAKLAYLQILSEETSVKSDYLSSGSFATTCESQSNSLVTSTLASESSSEGDFSADTSEINSNSDSLNSSSLLMNGLRNNQRKAKRSLAPRFDLPDMKETKYTVDKRFGMDFKEIELIGSGGFGQVFKAKHRIDGKTYVIKRVKYNNEKAEREVKALAKLDHVNIVHYNGCWDGFDYDPETSDDSLESSDYDPENSKNSSRSKTKCLFIQMEFCDKGTLEQWIEKRRGEKLDKVLALELFEQITKGVDYIHSKKLIHRDLKPSNIFLVDTKQVKIGDFGLVTSLKNDGKRTRSKGTLRYMSPEQISSQDYGKEVDLYALGLILAELLHVCDTAFETSKFFTDLRDGIISDIFDKKEKTLLQKLLSKKPEDRPNTSEILRTLTVWKKSPEKNERHTC
Kd [7]: 404 µM
